Assay results published in PubChem BioAssay.
The source made the active and inactive calls.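 How the source made its calls: active means growth inhibition above 25% in both replicates, a cutoff set 3 SD above the mean; inconclusive means above 25% in only one replicate; inactive means the rest.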

Assay: S. cerevisiae growth inhibition in permissive medium (OD615), pilot counter-assay for S. cerevisiae lifespan shortening project, permissive growth control (AID 705)
Conditions: OD615, 24 h, at 10 µM, active compounds read high
Procedure, shortened: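 System: S. cerevisiae with engineered DeaD lifespan system. Medium: SC raffinose/galactose permissive medium. Doses: single compound dose of 10 µM, 0.25% DMSO final. Schedule: 24 h exposure, 30 °C. Measured by: OD615 turbidity read. Read-out: growth inhibition.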

| SMILES | growth inhibition |
| --- | --- |
| Cn1c(C(=O)N2CCN(c3ncccn3)CC2)cc2c(=O)n(C)c3ccccc3c21 | 6.33% (inactive) |
| CC(=O)Nc1cc(NC(C)=O)c(CC(C)C)s1 | -6.92% (inactive) |
| COc1ccc(Nc2cc(C)nc3nc(C)nn23)cc1Cl | 0.45% (inactive) |
| O=C(NC1CCCCCC1)C1C2C=CC3(CN(Cc4cccnc4)C(=O)C13)O2 (stereo unspecified) | 0.045% (inactive) |
| CCOC(=O)N1CCN(C(=O)CS(=O)Cc2nc(-c3cccc(C)c3)oc2C)CC1 (stereo unspecified) | -10.5% (inactive) |
| CCOC(=O)Cc1csc(NC(=O)Nc2ccccc2)n1 | -11.8% (inactive) |
| COc1ccccc1S(=O)(=O)Cc1ccc(C(=O)NCc2ccc3c(c2)OCO3)o1 | -4.21% (inactive) |
| CCOC(=O)N1CCN(C(=O)c2cc3cc(Br)ccc3oc2=O)CC1 | -3.99% (inactive) |
| Cn1cnnc1SCCC(=O)Nc1ccccc1 | 6.46% (inactive) |
| Nc1c(C(=O)NCc2ccccc2)nnn1Cc1ccccc1 | -6.54% (inactive) |
| CCC(=O)Nc1nnc(-c2ccco2)o1 | -3.92% (inactive) |
| O=C1C(C=NCc2ccco2)=C(O)c2ccccc21 | -0.635% (inactive) |
| CCOC(=O)c1cnc2ccc(C(=O)OC)cc2c1NCCN1CCOCC1 | -6.57% (inactive) |
| O=C(CSc1oc(-c2ccco2)nc1S(=O)(=O)c1ccc(Cl)cc1)NCC1CCCO1 (stereo unspecified) | 1.39% (inactive) |
| O=C(Cn1c(NCCCO)nc2ccccc21)c1cccs1 | -5.45% (inactive) |
| O=C(C1CC(c2ccc(F)cc2)=NO1)N1CCN(Cc2ccccc2)CC1 (stereo unspecified) | -0.77% (inactive) |
